Reference: ChEMBL document CHEMBL1129254, “3-[2-(N-phenylacetamide)]-1,5-benzodiazepines: orally active, binding selective CCK-A agonists” (J Med Chem, 1996)

How the values were obtained:
Mus musculus [1] = experiment: Compound tested in vivo for mouse gallbladder emptying at 0.1 uM/kg, ip; assay type: functional
Cavia porcellus = species: Cavia porcellus; experiment: Relative efficacy determined by the maximal contraction observed at 30 uM, standardized to CCK-8; assay type: functional
Procedure, shortened: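 Isolated guinea pig gallbladder contraction. Maximal contraction at 30 μM test ligand expressed relative to CCK-8 (1 μM) = 1.0; n ≥ 3.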

[2] = target: T1, Cholecystokinin receptor type A (Cavia porcellus) (UniProt Q63931); experiment: In vitro agonist activity against Cholecystokinin type A receptor isolated from guinea pig gall bladder.; assay type: functional, tissue-based
T1 sequence (whole entry): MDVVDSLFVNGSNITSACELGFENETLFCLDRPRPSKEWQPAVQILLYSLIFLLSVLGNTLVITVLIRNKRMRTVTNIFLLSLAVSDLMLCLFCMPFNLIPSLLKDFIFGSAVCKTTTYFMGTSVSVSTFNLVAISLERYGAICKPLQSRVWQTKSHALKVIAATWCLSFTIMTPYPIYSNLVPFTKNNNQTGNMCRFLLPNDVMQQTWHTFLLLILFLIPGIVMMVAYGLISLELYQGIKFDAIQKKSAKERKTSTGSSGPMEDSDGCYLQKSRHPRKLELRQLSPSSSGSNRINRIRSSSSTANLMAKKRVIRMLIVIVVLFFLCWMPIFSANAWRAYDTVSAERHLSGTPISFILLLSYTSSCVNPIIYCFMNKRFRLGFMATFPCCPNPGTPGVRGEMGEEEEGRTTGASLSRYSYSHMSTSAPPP

Mus musculus [3] = experiment: Compound tested in vivo for mouse gallbladder emptying at 1.0 uM/kg, po; assay type: functional
[4] = target: T2, Gastrin/cholecystokinin type B receptor (Homo sapiens, UniProt P32239); experiment: Binding affinity against human Cholecystokinin type B receptor in CHO-K1 cells using [125I]-Bolton-Hunter CCK-8 as radioligand; assay type: cell-based
T2 sequence (P32239 whole entry): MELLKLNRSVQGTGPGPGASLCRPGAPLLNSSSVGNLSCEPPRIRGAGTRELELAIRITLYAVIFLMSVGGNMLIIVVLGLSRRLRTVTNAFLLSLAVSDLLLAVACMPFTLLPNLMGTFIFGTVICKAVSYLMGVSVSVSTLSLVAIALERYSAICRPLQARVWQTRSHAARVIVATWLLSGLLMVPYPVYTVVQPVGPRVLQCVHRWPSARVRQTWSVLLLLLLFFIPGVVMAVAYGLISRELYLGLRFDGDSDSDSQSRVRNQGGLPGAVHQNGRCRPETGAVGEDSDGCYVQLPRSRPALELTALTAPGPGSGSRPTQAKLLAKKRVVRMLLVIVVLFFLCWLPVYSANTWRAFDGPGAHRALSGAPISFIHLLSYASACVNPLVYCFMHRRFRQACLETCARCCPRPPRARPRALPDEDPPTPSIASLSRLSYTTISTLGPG

[5] = target: T3, Cholecystokinin receptor type A (Homo sapiens, UniProt P32238); experiment: Binding affinity against human Cholecystokinin type A receptor in membrane preparation isolated from CHO-K1 cells stably transfected with cDNA of human CCK-A using [125I]-Bolton-Hunter CCK-8 as radioligand; assay type: cell membranes
T3 sequence (P32238 whole entry): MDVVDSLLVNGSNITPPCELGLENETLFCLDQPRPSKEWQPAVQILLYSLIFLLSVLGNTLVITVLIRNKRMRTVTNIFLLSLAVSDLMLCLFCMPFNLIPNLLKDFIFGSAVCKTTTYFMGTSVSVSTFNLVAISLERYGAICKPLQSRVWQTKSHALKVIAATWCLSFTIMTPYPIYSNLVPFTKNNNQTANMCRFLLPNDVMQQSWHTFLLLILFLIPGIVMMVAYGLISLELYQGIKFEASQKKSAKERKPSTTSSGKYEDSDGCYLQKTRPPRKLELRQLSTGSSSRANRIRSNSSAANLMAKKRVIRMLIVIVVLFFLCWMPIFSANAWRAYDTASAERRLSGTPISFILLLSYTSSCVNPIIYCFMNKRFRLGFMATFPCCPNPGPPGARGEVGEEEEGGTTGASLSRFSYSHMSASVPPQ

Mus musculus [6] = experiment: Compound tested in vivo for mouse gallbladder emptying at 10 uM/kg, po; assay type: functional

CC(C)N(C(=O)CN1C(=O)C(NC(=O)Nc2ccccc2)C(=O)N(c2ccccc2)c2ccccc21)c1ccccc1 (configuration not stated)
Activity (Mus musculus [1]): 78% | RE (Cavia porcellus): 0.8 | ED50 [2]: 1600 nM

CC(C)N(C(=O)CN1C(=O)C(NC(=O)Cc2ccccc2)C(=O)N(c2ccccc2)c2ccccc21)c1ccccc1 (configuration not stated)
RE (Cavia porcellus): 0.3

CC(C)N(C(=O)CN1C(=O)C(OC(=O)Nc2ccccc2)C(=O)N(c2ccccc2)c2ccccc21)c1ccccc1 (configuration not stated)
RE (Cavia porcellus): 0.2

CC(C)N(C(=O)CN1C(=O)C(NC(=O)Oc2ccccc2)C(=O)N(c2ccccc2)c2ccccc21)c1ccccc1 (configuration not stated)
RE (Cavia porcellus): 0.2

CC(C)N(C(=O)CN1C(=O)C(CC(=O)Nc2ccccc2)C(=O)N(c2ccccc2)c2ccccc21)c1ccccc1 (configuration not stated)
Activity (Mus musculus [1]): 63% | RE (Cavia porcellus): 0.5 | Activity (Mus musculus [3]): 34% | IC50 [4]: 832 nM | ED50 [2]: 430 nM | IC50 [5]: 155 nM

CC(C)N(C(=O)CN1C(=O)C(C)(NC(=O)Nc2ccccc2)C(=O)N(c2ccccc2)c2ccccc21)c1ccccc1 (configuration not stated)
RE (Cavia porcellus): 0.5 | IC50 [4]: 282 nM | ED50 [2]: > 10000 nM

CSCC[C@H](NC(=O)[C@H](Cc1ccc(OS(=O)(=O)O)cc1)NC(=O)[C@@H](N)CC(=O)O)C(=O)NCC(=O)N[C@@H](Cc1c[nH]c2ccccc12)C(=O)N[C@@H](CCSC)C(=O)N[C@@H](CC(=O)O)C(=O)N[C@@H](Cc1ccccc1)C(N)=O [SINCALIDE]
RE (Cavia porcellus): 1 | ED50 [2]: 2 nM

CCC1(CC(=O)Nc2ccccc2)C(=O)N(CC(=O)N(c2ccccc2)C(C)C)c2ccccc2N(c2ccccc2)C1=O (configuration not stated)
Activity (Mus musculus [6]): 42% | Activity (Mus musculus [1]): 68% | RE (Cavia porcellus): 0.6 | Activity (Mus musculus [3]): 45% | IC50 [4]: 794 nM | ED50 [2]: 780 nM

CC(C)N(C(=O)CN1C(=O)C(C)(CC(=O)Nc2ccccc2)C(=O)N(c2ccccc2)c2ccccc21)c1ccccc1 (configuration not stated)
Activity (Mus musculus [6]): 73% | Activity (Mus musculus [1]): 73% | RE (Cavia porcellus): 0.7 | Activity (Mus musculus [3]): 36% | IC50 [4]: 8320 nM | ED50 [2]: 200 nM | IC50 [5]: 75.9 nM

CC(C)N(C(=O)CN1C(=O)C(CC(=O)Nc2ccccc2)(Cc2ccccc2)C(=O)N(c2ccccc2)c2ccccc21)c1ccccc1 (configuration not stated)
IC50 [4]: 8910 nM | IC50 [5]: 389 nM
